Source: paper PMC9796011 (Journal of Gastroenterology and Hepatology, 2022)

What was measured:
[1] = Trough level of infliximab; type: in vivo, human; settings: CD patients; 4 and 8 weeks vs day 1
Summary of the method: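 Serum was collected immediately before each biologic dose. Infliximab trough levels were measured by ELISA at a contract lab in patients given placebo or 10 or 15 ng/kg/min test compound, infused 8 h/day for 7 days starting on the day of biologic dosing; changes were assessed at 8 weeks.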

[2] = system: patients with biologic‐resistant CD; experiment: Phase 2a trial: Crohn's disease activity index; type: in vivo, human; settings: 10 + 15 ng/kg/min groups pooled, mean ± SD
Summary of the method: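 Patients (n = 24) were randomized 1:1:1 in blocks of three to placebo or 10 or 15 ng/kg/min test compound, infused 8 h/day for 7 days alongside ongoing biologic. Doctors scored CDAI by questionnaire at baseline and at 4, 6, 8, 16 and 24 weeks. Response was a drop of ≥50 points; remission was CDAI ≤150. Changes are mean ± SD, compared by t-test/ANOVA and, over 0–24 weeks, by a mixed-effects model.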

[3] = system: patients with biologic‐resistant CD; experiment: CRP, fecal calprotectin and FIT; type: in vivo, human; settings: CRP at 2, 4, 8 weeks; fecal calprotectin and FIT at 1 week; data not shown
Summary of the method: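 Adults with biologic-resistant CD at 16 Japanese centres were randomized 1:1:1 to placebo or 10 or 15 ng/kg/min of test compound, infused 8 h/day for 7 days from the day of biologic dosing. CRP was measured at 2, 4 and 8 weeks. Stool was collected before dosing and on day 8 for fecal calprotectin (fluorescence enzyme immunoassay) and FIT by a commercial lab. Groups were compared by t-test and ANOVA with Fisher's test.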

[4] = Plasma concentration of adrenomedullin; type: in vivo; settings: human, intravenous
Summary of the method: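 Blood was drawn before and at 4, 8 and 10 h after the start of the 8-h infusion (10 or 15 ng/kg/min) on days 1 and 7, and at 4 and 8 weeks. Test compound was measured by automated ELISA. Cmax and Tmax were read directly from the data; AUC was computed over 0–10 h. Values are mean ± SD.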

[5] = system: patients with biologic‐resistant CD; experiment: Safety evaluation: adverse events, vital signs; type: in vivo, human
Summary of the method: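 All 24 patients, hospitalized for the 7-day infusion of placebo or 10 or 15 ng/kg/min test compound (8 h/day), were assessed for AEs and SAEs throughout the study. Vital signs, blood and urine tests and 12-lead ECG were taken at set times after dosing, with screening within 2 weeks before therapy. Patients with systolic BP <90 mmHg or pulse <45 bpm were excluded.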

[6] = system: Crohn's disease; settings: cited from earlier work

Molecule: CC[C@H](C)[C@H](NC(=O)[C@H](CCC(N)=O)NC(=O)[C@H](Cc1c[nH]cn1)NC(=O)[C@H](C)NC(=O)[C@H](CC(C)C)NC(=O)[C@H](CCCCN)NC(=O)[C@H](CCC(N)=O)NC(=O)[C@@H](NC(=O)[C@@H](NC(=O)[C@@H]1CSSC[C@H](NC(=O)CNC(=O)[C@H](Cc2ccccc2)NC(=O)[C@H](CO)NC(=O)[C@H](CCCNC(=N)N)NC(=O)[C@H](CC(C)C)NC(=O)CNC(=O)[C@H](CCC(N)=O)NC(=O)[C@H](Cc2ccccc2)NC(=O)[C@H](CC(N)=O)NC(=O)[C@H](CC(N)=O)NC(=O)[C@H](CCSC)NC(=O)[C@H](CO)NC(=O)[C@H](CCC(N)=O)NC(=O)[C@H](CCCNC(=N)N)NC(=O)[C@@H](N)Cc2ccc(O)cc2)C(=O)N[C@@H](CCCNC(=N)N)C(=O)N[C@@H](Cc2ccccc2)C(=O)NCC(=O)N[C@@H]([C@@H](C)O)C(=O)N1)[C@@H](C)O)C(C)C)C(=O)N[C@@H](Cc1ccc(O)cc1)C(=O)N[C@@H](CCC(N)=O)C(=O)N[C@@H](Cc1ccccc1)C(=O)N[C@H](C(=O)N[C@@H](CC(=O)O)C(=O)N[C@@H](CCCCN)C(=O)N[C@@H](CC(=O)O)C(=O)N[C@@H](CCCCN)C(=O)N[C@@H](CC(=O)O)C(=O)N[C@@H](CC(N)=O)C(=O)N[C@H](C(=O)N[C@@H](C)C(=O)N1CCC[C@H]1C(=O)N[C@@H](CCCNC(=N)N)C(=O)N[C@@H](CO)C(=O)N[C@@H](CCCCN)C(=O)N[C@H](C(=O)N[C@@H](CO)C(=O)N1CCC[C@H]1C(=O)N[C@@H](CCC(N)=O)C(=O)NCC(=O)N[C@@H](Cc1ccc(O)cc1)C(N)=O)[C@@H](C)CC)C(C)C)[C@@H](C)O [Adrenomedullin]
- Trough levels of biologics (infliximab, adalimumab) after AM administration [1]: did not change
- Changes in CDAI ([2]; 4 weeks, n = 16): −71 ± 83
- Changes in CDAI ([2]; 6 weeks, n = 14): −72 ± 67
- Changes in CDAI (primary endpoint) ([2]; 8 weeks, n = 15): −81 ± 73
- Changes in CDAI ([2]; 16 weeks, n = 10): −61 ± 51
- Changes in CDAI ([2]; 24 weeks, n = 9): −81 ± 46
- Changes in CRP levels, fecal calprotectin and FIT versus placebo [3]: no differences
- AUC(0-t) ([4]; 10 ng/kg/min): 0.247 ± 0.06 ng·h/mL
- AUC(0-t) ([4]; 15 ng/kg/min): 0.441 ± 0.245 ng·h/mL
- Cmax ([4]; 15 ng/kg/min): 0.0653 ± 0.043 ng/mL
- Any adverse events, patients (%) ([5]; 10 ng/kg/min, 8 patients): 7 (88%)
- Deaths ([5]; 10 ng/kg/min, 8 patients): 0
- Decrease in body weight, patients (%) ([5]; 10 ng/kg/min, 8 patients): 0
- Dehydration, patients (%) ([5]; 10 ng/kg/min, 8 patients): 0
- Dizziness, patients (%) ([5]; 10 ng/kg/min, 8 patients): 1 (13%)
- Fever up, patients (%) ([5]; 10 ng/kg/min, 8 patients): 0
- Flushing, patients (%) ([5]; 10 ng/kg/min, 8 patients): 1 (13%)
- Head discomfort, patients (%) ([5]; 10 ng/kg/min, 8 patients): 0
- Headache, patients (%) ([5]; 10 ng/kg/min, 8 patients): 3 (38%)
- Increase in transaminase level, patients (%) ([5]; 10 ng/kg/min, 8 patients): 0
- Lumbago, patients (%) ([5]; 10 ng/kg/min, 8 patients): 0
- Moderate to severe adverse events, patients (%) ([5]; 10 ng/kg/min, 8 patients): 1 (13%)
- Nasopharyngitis, patients (%) ([5]; 10 ng/kg/min, 8 patients): 1 (13%)
- Palpitation, patients (%) ([5]; 10 ng/kg/min, 8 patients): 1 (13%)
- Rash, patients (%) ([5]; 10 ng/kg/min, 8 patients): 1 (13%)
- Right bundle branch block, patients (%) ([5]; 10 ng/kg/min, 8 patients): 0
- Serious adverse events, patients (%) ([5]; 10 ng/kg/min, 8 patients): 0
- Vomiting, patients (%) ([5]; 10 ng/kg/min, 8 patients): 0
- Any adverse events, patients (%) ([5]; 15 ng/kg/min, 8 patients): 8 (100%)
- Deaths ([5]; 15 ng/kg/min, 8 patients): 0
- Decrease in body weight, patients (%) ([5]; 15 ng/kg/min, 8 patients): 0
- Dehydration, patients (%) ([5]; 15 ng/kg/min, 8 patients): 1 (13%)
- Dizziness, patients (%) ([5]; 15 ng/kg/min, 8 patients): 0
- Fever up, patients (%) ([5]; 15 ng/kg/min, 8 patients): 3 (38%)
- Flushing, patients (%) ([5]; 15 ng/kg/min, 8 patients): 1 (13%)
- Head discomfort, patients (%) ([5]; 15 ng/kg/min, 8 patients): 1 (13%)
- Headache, patients (%) ([5]; 15 ng/kg/min, 8 patients): 7 (88%)
- Increase in transaminase level, patients (%) ([5]; 15 ng/kg/min, 8 patients): 1 (13%)
- Lumbago, patients (%) ([5]; 15 ng/kg/min, 8 patients): 0
- Moderate to severe adverse events, patients (%) ([5]; 15 ng/kg/min, 8 patients): 3 (38%)
- Nasopharyngitis, patients (%) ([5]; 15 ng/kg/min, 8 patients): 2 (25%)
- Palpitation, patients (%) ([5]; 15 ng/kg/min, 8 patients): 2 (25%)
- Rash, patients (%) ([5]; 15 ng/kg/min, 8 patients): 1 (13%)
- Right bundle branch block, patients (%) ([5]; 15 ng/kg/min, 8 patients): 1 (13%)
- Vomiting, patients (%) ([5]; 15 ng/kg/min, 8 patients): 1 (13%)
- Changes in blood pressure and pulse rate ([5]; all groups, throughout the drug administration period, data not shown): did not observe any statistically significant changes

Molecule: Infliximab
- Annual risk of loss of infliximab response [6]: 13 % per patient‐year
